Source: PubChem
INS promoter inh – TRM-6 insulin promoter activity inhibition; inhibition, % at 2 µM; TRM-6 cells (human fetal islet line), insulin promoter-eGFP reporter, imaging; reporter expression induced with tamoxifen; actives 0.9% (n = 130,000); AID 1273;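 active = inhibition above the mean plus 3 SD, with well images judged a real hit on visual review, cut at about 60% in these data, passing the limit was not always enough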
RAM network inh – yeast RAM network inhibition; S. cerevisiae dse1pr::URA3 reporter, 5-FOA growth OD615, 2 d; analog-sensitive cbk1-as2 kinase mutant strain; inhibition, % at 50 µM; actives 1.8% (n = 190,000); AID 868;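 active = inhibition above a set limit, 3 SD over mean compound inhibition, cut at about 8.4% in these data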;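 also: inhibition rescues growth on 5-FOA so higher OD means more RAM inhibition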
Mdm2 ligase inh – inhibitors of human Mdm2 E3 ubiquitin ligase; signal enhancement, % at 5 µM; AID 1230; actives 0.11% (n = 210,000); cell-based MDM2 ubiquitination luciferase reporter, 2 h; 0 = plate control, 100 = twice control, blank-subtracted; Q00987;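 active = signal enhancement of 30% or more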;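 also: luminescence tracks abundance of the self-degrading MDM2-luciferase fusion protein; higher signal means inhibition of MDM2 E3 ligase activity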
Target sequence (Q00987 whole entry, looked up, the tested form may be a part): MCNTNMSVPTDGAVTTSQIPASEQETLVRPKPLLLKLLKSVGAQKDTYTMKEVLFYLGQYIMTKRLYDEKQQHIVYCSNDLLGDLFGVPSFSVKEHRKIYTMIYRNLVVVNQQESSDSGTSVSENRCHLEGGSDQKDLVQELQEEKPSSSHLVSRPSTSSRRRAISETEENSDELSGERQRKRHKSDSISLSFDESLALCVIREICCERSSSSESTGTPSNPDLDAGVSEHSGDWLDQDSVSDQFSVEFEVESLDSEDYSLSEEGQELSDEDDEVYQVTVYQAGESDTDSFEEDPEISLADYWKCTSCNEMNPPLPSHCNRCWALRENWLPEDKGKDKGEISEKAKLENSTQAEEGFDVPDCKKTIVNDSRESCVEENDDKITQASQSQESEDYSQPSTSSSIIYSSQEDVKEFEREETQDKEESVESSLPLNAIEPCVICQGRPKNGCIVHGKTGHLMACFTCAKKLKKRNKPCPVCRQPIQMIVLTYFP
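Material: Stable MDM2–luciferase fusion reporter cells | Amount: 2000 cells seeded into each well | Dosing: One concentration, 5 µM, with 0.2% DMSO | Incubation: 4 h cell settling then 2 h compound exposure, 37 °C | Measured by: Luciferase luminescence | Read-out basis: % enhancement relative to plate controls after blank subtraction | Benchmarks: Control and blank well means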
Measles CPE – protection of cells from measles virus | Measles virus-infected cells, CPE protection, absorbance | protection (pct of control), % at 4 µM | AID 841 | actives 1.5% (n = 140,000); in the data active = protection mostly above about 24%, no sharp cut-off; inactive = mostly below about 26%
Yeast life ext – extends the lifespan of yeast | inhibition of the nicotinamide effect, % at 10 µM | actives 0.68% (n = 130,000) | AID 775 | S. cerevisiae growth with nicotinamide, OD615; deaD strain in restrictive glucose medium;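 active = inhibition above a set limit, placed 3 SD over the median of all compounds, cut at about 26% in these data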
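Material: Modified budding yeast, DeaD strain | Medium: Restrictive glucose medium | Probe or stimulus: 1.5 mM nicotinamide | Dosing: Single dose 10 µM compound, 0.25% DMSO | Times: 48 h at 30 °C | Technique: OD615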
BB579 growth dn – yeast BB579 growth reduction in restrictive medium | inhibition, % at 10 µM | actives 0.51% (n = 140,000) | AID 804 | S. cerevisiae BB579 growth, OD615, 48 h;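 active = inhibition above a set limit, 3 SD over the mean compound inhibition, cut at about 44% in these data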
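Detection: OD615 turbidity measurement; Material: Saccharomyces cerevisiae DeaD strain BB579, replicative lifespan model yeast; Timing: 48 h exposure, 30 °C; Doses: single 10 µM dose; Medium: CSMM-D restrictive synthetic medium containing dextrose (glucose); Controls: amphotericin B at 10 µg/mL as positive control.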
RAM 5-FOA – restores 5-FOA growth of efflux-deficient yeast | AID 1305 | max inhibition, % | 1,200 tested, under 10 active | shares compounds with RAM network inh | S. cerevisiae efflux-deficient reporter strain, 5-FOA growth OD615, 2 days; call rule not given here
Hits are given with their value; . = inactive; ? = inconclusive; / = no result given. Shown are actives, neighbours in structure and some others; about 4% of the full set was active somewhere.

SMILES	INS promoter inh	RAM network inh	Mdm2 ligase inh	Measles CPE	Yeast life ext	BB579 growth dn	RAM 5-FOA
C=CCn1c(COc2ccccc2)nnc1SC(C)C(=O)N/N=C/c1cc(Cl)ccc1O (stereo not drawn)	.	.	.	.	.	.	/
Cc1ccc(CSc2nc3ccccc3c(=O)n2Cc2ccco2)cc1	.	14	.	.	/	.	.
COc1cccc(-c2cc(C(=O)Nc3nc4ccccc4s3)c3ccccc3n2)c1	.	.	.	.	.	.	/
Cc1ccc(C)c(NC(=O)Cn2cnc3c(oc4ccccc43)c2=O)c1	/	.	.	/	/	/	/
CSc1ccccc1-c1nnc(-c2ccc(C)cc2)o1	.	13.6	.	.	.	.	.
COn1c(SCc2ccccc2)nc2ccccc2c1=O	.	12	.	.	.	.	.
CCCNC(=O)NCCC12CC3CC(CC(C3)C1)C2	.	.	.	/	/	/	/
CCOc1c(Cl)cc(C(=O)Nc2ccccc2-c2ccccc2)cc1Cl	/	14	.	.	.	.	.
Cc1cccc(NC(=O)/C(C#N)=C/c2ccc(Sc3ccccc3)o2)c1C	?	14.2	.	.	.	.	.
N=C(CC1CC(=O)NC(=O)C1)C1=C(O)CCCC1=O	.	.	.	.	.	.	/
O=C(OCc1ccccc1)C1=[N+]([O-])OC(C(=O)OCc2ccccc2)C1c1c[nH]c2ccccc12 (stereo not drawn)	.	12	.	.	.	.	.
COCCNC(=O)C(c1ccc(C)o1)N(Cc1ccc(F)cc1)C(=O)Cn1nnc2ccccc21 (stereo not drawn)	.	.	.	.	.	.	/
CCC(=O)NC(=S)Nc1ccc(NC(=S)NC(=O)c2ccccc2)cc1	.	12.9	.	/	/	/	.
CC1(C)CC(NC(=O)C(Cl)(Cl)Cl)CC(C)(C)N1	.	.	.	.	.	.	/
CC(=O)Nc1ccc(S(=O)(=O)Nc2nc3ccccc3nc2Nc2ccc(S(N)(=O)=O)cc2)cc1	/	.	.	.	.	.	/
Nc1nn2c(-c3ccccc3)cc(=O)[nH]c2c1N=Nc1ccc(Br)cc1	/	14	.	/	/	/	.
CCCc1ccc(C(=O)NNc2ccccc2F)cc1	/	/	.	/	/	/	/
O=C(Oc1ccc(NC(=O)c2cc3c(cc2Br)OCO3)cc1)c1ccccc1	/	/	.	/	/	/	/
Cc1ccc(S(=O)(=O)c2c(C)cc(C)nc2Oc2cccc(C(F)(F)F)c2)cc1	/	14	.	.	.	.	.
N#Cc1ccsc1NC(=O)COC(=O)CCCSc1nc2ccccc2s1	/	15	.	.	.	.	.
CCCC[C@@H]1C[C@H]1[C@@H](NC(=O)c1ccccc1)c1ccccc1C(F)(F)F	.	22	/	.	.	.	.
N/C(=N\c1nc2ccccc2o1)NC(=O)c1ccccc1Br	/	/	.	/	/	/	/
CCOC(=O)c1ccc(NC(=O)COC(=O)c2cccc(Oc3ccccc3)c2)cc1	.	12	.	.	.	.	.
COc1ccc(C=C2C(=O)c3ccccc3C2=O)cc1O	.	.	.	/	/	/	/
COC(=O)[C@@H]1CC[C@H](C)[C@@H](c2ccc(C)cc2)N1C(=O)c1ccc(/C=N/OC[C@@H](O)COCc2ccco2)cc1	.	14.9	/	.	.	.	.
SMILES	INS promoter inh	RAM network inh	Mdm2 ligase inh	Measles CPE	Yeast life ext	BB579 growth dn	RAM 5-FOA
CC(C)(C)NC(=O)c1cccc(NC(=O)c2ccco2)c1	.	.	.	.	/	.	/
COC(=O)C(Cc1c[nH]c2ccccc12)NC(=O)c1cc(-c2ccc(OC)c(OC)c2)oc1C (stereo not drawn)	.	.	.	.	.	.	/
O=C(c1oc2ccccc2c1CSCc1ccccc1)N1CCN(c2ncccn2)CC1	.	12	.	.	.	.	.
Cc1ccc(C(=O)OCC(=O)Nc2cc(S(=O)(=O)N3CCOCC3)ccc2C)cc1	/	12	.	/	/	/	.
Cc1ccc(NN=C2c3ccccc3-c3ccccc32)cc1	.	15	.	.	.	.	.
Cc1c(NC(=S)NC(=O)Cc2ccccc2)cccc1C(=O)O	.	22	.	.	.	.	.
Cc1ccc(C(=O)O/N=C\c2ccc(N3CCCCC3)c([N+](=O)[O-])c2)cc1	.	16	.	.	.	.	.
C=C(C)C1CC=C(C)/C(=N\NC(=S)Nc2ccc(C)cc2)C1 (stereo not drawn)	.	17.2	.	.	.	.	.
O=C(O/N=C\c1ccc(N2CCCCC2)c([N+](=O)[O-])c1)c1c(F)cccc1F	.	.	.	.	.	.	/
COc1ccc(CN(CCC(c2ccccc2)c2ccco2)C(=O)c2ccco2)cc1 (stereo not drawn)	.	13	.	.	.	.	.
O=S(=O)(c1ccc2c(c1)nc1n2CCC1)N1CCOCC1	.	.	.	.	.	.	/
O=C(COC(=O)CCCN1C(=O)c2cccc3cccc(c23)C1=O)Nc1cccc(C(F)(F)F)c1	.	11.7	.	.	.	.	.
COc1ccccc1N(CC(O)COc1ccc(C)cc1)S(=O)(=O)c1ccccc1 (stereo not drawn)	/	12	.	.	.	.	.
COc1ccc(C(=O)NNC2CC(=O)N(Cc3ccc(Cl)cc3)C2=O)cc1OC (stereo not drawn)	.	.	.	.	.	.	/
CCOC(=O)c1sc(-c2ccc(OC)cc2)cc1NC(C)=O	.	18	.	.	.	.	.
O=C(Nc1ccccc1)C1=C[C@H](C2CCCCC2)C[C@H](OCc2ccc(CO)cc2)O1	/	14	/	/	/	/	.
O=C(CCCSc1nnc(SCCCC(=O)c2ccc(F)cc2)s1)c1ccc(F)cc1	/	14	.	.	.	.	.
Cc1nc([N+](=O)[O-])c(C(=O)OCc2cccc(Br)c2)n1C	.	.	.	/	/	/	/
Cc1ccc(OCC(=O)NN=C2c3ccccc3-c3ccccc32)cc1	/	.	.	.	.	.	/
CC(=O)c1ccc(OCCOc2ccc(Cl)c3cccnc23)cc1	/	.	.	/	/	/	/
O=C(CCCSc1ccccc1)Nc1nc(-c2ccco2)c(-c2ccco2)s1	76.0	12.7	.	.	.	.	.
CCCCCCCCC(=O)N/N=C(\C)c1cccnc1	.	.	/	.	/	.	/
Cc1ccc(-n2c(SCC(=O)Nc3cccc(S(=O)(=O)NC4=NCCCCC4)c3)nc3ccccc3c2=O)cc1C	/	11.6	.	.	.	.	.
CC(=O)Oc1cc2c(cc1Cl)C(c1cccs1)CC1(CC(C)(C)NC(=S)N1)O2 (stereo not drawn)	/	.	.	/	/	/	/
O=C(O)C(Cc1ccccc1)N1C(=O)/C(=C/c2cccnc2)SC1=S (stereo not drawn)	/	/	.	/	/	/	/
C=C(C)CNC(=S)Nc1nc2c(cc1C(=O)OCC)CCCC2	.	12	.	.	.	.	.
COc1ccc(-c2noc(-c3cccnc3)n2)cc1OC	.	.	.	/	/	/	/
O=C(OCC(=O)N1CCCc2ccccc21)c1cccc(S(=O)(=O)N2CCc3ccccc32)c1	/	.	.	.	.	.	/
Cc1ccccc1Nc1nnc(SCC(=O)NC2CCCc3ccccc32)s1 (stereo not drawn)	/	.	.	.	.	.	/
